ChEMBL document CHEMBL2034874, “5-acetyl-2-arylbenzimidazoles as antiviral agents. Part 4” (Eur J Med Chem, 2012)

Experiments:
[1] = system: Mammalian orthoreovirus 1; assay: Antiviral activity against Reovirus 1 3651 ATCC VR-214 infected in BHK21 cells assessed as inhibition of virus-induced cytopathogenicity after 3 to 4 days by MTT assay; assay type: functional, organism-based; conditions: Mammalian orthoreovirus 1, 3651 ATCC VR-214, BHK-21
Summary of the method: (§1)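 BHK (5×10^4/well) or MDBK (3×10^4/well) cells grown to confluent monolayers overnight, infected at m.o.i. 0.01 in maintenance MEM-Earl with 0.5% inactivated FBS. Serially diluted compounds added after 1 h. Viability read by MTT after 3–4 days at 37 °C. Values are expressed as % of untreated controls, and EC50 is derived by linear regression. Duplicate samples.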

Poliovirus 1 = assay: Antiviral activity against Polio virus type 1 strain sabin ATCC VR-1562 infected in african green monkey Vero-76 cells assessed as reduction in viral plaque after 2 days by crystal violet staining; assay type: functional, cell-based, Human poliovirus 1 strain Sabin; conditions: Enterovirus C, ATCC VR-1562, Vero 76, 48 h
[2] = Antiviral activity against BVDV1 NADL ATCC VR-534 infected in MDBK cells assessed as inhibition of virus-induced cytopathogenicity after 3 to 4 days by MTT assay; assay type: functional, cell-based, Bovine viral diarrhea virus 1-NADL; conditions: Bovine viral diarrhea virus isolates and strains, ATCC VR-534, MDBK; summary of the method: as §1
[3] = Cytotoxicity against african green monkey Vero 76 cells after 48 to 96 hrs by MTT assay; assay type: cell-based; conditions: chlorocebus sabaeus
Yellow fever virus = assay: Antiviral activity against Yellow fever virus 17D infected in BHK21 cells assessed as inhibition of virus-induced cytopathogenicity after 3 to 4 days by MTT assay; assay type: functional, cell-based; conditions: BHK-21
[4] = Cytotoxicity against human MT4 cells after 96 hrs by MTT assay; assay type: cell-based
Summary of the method: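 Exponentially growing MT-4 cells seeded at 1×10^5 cells/mL in RPMI-1640 with 10% FBS and incubated with serial compound dilutions at 37 °C and 5% CO2. Viability measured by MTT after 96 h. CC50 by linear regression against untreated controls.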

Coxsackievirus B5 = assay: Antiviral activity against Coxsackie virus type B5 Ohio-1 ATCC VR-29 infected in african green monkey Vero-76 cells assessed as reduction in viral plaque after 3 days by crystal violet staining; assay type: functional, organism-based; conditions: Enterovirus B, Ohio-1 ATCC VR-29, Vero 76, 72 h
Summary of the method: (§2)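 Vero-76 monolayers (2×10^5 cells/well) infected for 2 h at 50–100 PFU/well. Unadsorbed virus removed. D-MEM with 1% inactivated FBS, 0.75% methylcellulose and serial compound dilutions added. Incubation at 37 °C for 3 days (CVB-5, HSV-1) or 5 days (RSV). Fixed and stained with 50% ethanol/0.8% crystal violet, then plaques counted. EC50 by linear regression versus untreated controls.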

[5] = Cytotoxicity against BHK21 cells by MTT assay; assay type: cell-based, Mesocricetus auratus; conditions: hamster, BHK-21 cells
Summary of the method: (§3)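 Mock-infected MDBK (6×10^5 cells/mL, MEM-E with 10% horse serum) or BHK (1×10^6 cells/mL, MEM-E with 10% FBS) cells incubated with serial compound dilutions at 37 °C and 5% CO2. Viability measured by MTT after 48–96 h. CC50 by linear regression against untreated controls.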

Human alphaherpesvirus 1 = assay: Antiviral activity against Herpes simplex virus type 1 KOS ATCC VR-1493 infected in african green monkey Vero-76 cells assessed as reduction in viral plaque after 3 days by crystal violet staining; assay type: functional, organism-based; conditions: Human alphaherpesvirus 1, KOS ATCC VR1493, Vero 76, 72 h; summary of the method: as §2
[6] = Antiviral activity against Human respiratory syncytial virus A2 ATCC VR-1540 infected in african green monkey Vero-76 cells assessed as reduction in viral plaque after 5 days by crystal violet staining; assay type: functional, cell-based; conditions: ATCC VR-1540, Vero 76, 120 h; summary of the method: as §2
Vaccinia virus = assay: Antiviral activity against Vaccinia virus Elstree-Lister ATCC VR-1549 infected in african green monkey Vero-76 cells assessed as reduction in viral plaque after 3 days by crystal violet staining; assay type: functional, organism-based; conditions: Orthopoxvirus vaccinia, Elstree-Lister ATCC VR-1549, Vero 76, 72 h
[7] = Cytotoxicity against MDBK cells after 48 to 96 hrs by MTT assay; assay type: cell-based, Bos taurus; conditions: cattle; summary of the method: as §3
[8] = system: Human immunodeficiency virus 1; assay: Antiviral activity against HIV1 3B infected in human MT4 cells assessed as inhibition of virus-induced cytopathogenicity after 4 days by MTT assay; assay type: functional, organism-based; conditions: Human immunodeficiency virus 1, 3B, MT4, 96 h
Summary of the method: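 MT-4 cells (1×10^4/well) in RPMI with serial compound dilutions, infected with HIV-1 IIIB at 100 CCID50 (m.o.i. 0.01). Viability measured by MTT after 4 days at 37 °C. EC50 for 50% protection from cytopathogenicity obtained by linear regression against untreated controls.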

[9] = system: Vesicular stomatitis Indiana virus; assay: Antiviral activity against Vesicular stomatitis virus indiana ATCC VR-1540 infected in african green monkey Vero-76 cells assessed as reduction in viral plaque after 2 days by crystal violet staining; assay type: functional, organism-based; conditions: ATCC VR-1540, Vero 76, 48 h

| Compound | EC50 [1] | EC50 (Poliovirus 1) | EC50 [2] | CC50 [3] | EC50 (Yellow fever virus) | CC50 at 96 h [4] | EC50 (Coxsackievirus B5) | CC50 [5] | EC50 (Human alphaherpesvirus 1) | EC50 [6] | EC50 (Vaccinia virus) | CC50 [7] | EC50 [8] | EC50 [9] |
| --- | --- | --- | --- | --- | --- | --- | --- | --- | --- | --- | --- | --- | --- | --- |
| COc1ccc(-c2nc3cc(C(C)=O)ccc3n2C2CCCCC2)c(OC)c1 | > 85 µM | > 70 µM | > 21 µM | 70 µM | > 8.5 µM | 21 µM | > 70 µM | 8.5 µM | > 70 µM | > 70 µM | > 70 µM | 21 µM | > 21 µM | > 70 µM |
| COc1ccc(-c2nc3cc(/C(C)=N/NC(N)=S)ccc3n2C2CCCCC2)c(OC)c1 | > 17 µM | > 20 µM | 4 µM | 20 µM | > 17 µM | 17 µM | > 20 µM | 17 µM | > 20 µM | > 20 µM | > 20 µM | > 100 µM | ≥ 17 µM | > 20 µM |
| CC(=O)c1ccc2[nH]c(C3CCCCC3)nc2c1 | > 100 µM | > 100 µM | > 100 µM | > 100 µM | > 100 µM | > 100 µM | 47 µM | > 100 µM | > 100 µM |  | > 100 µM | > 100 µM | > 100 µM | > 100 µM |
| C/C(=N\NC(N)=S)c1ccc2[nH]c(-c3ccccc3)nc2c1 | > 32 µM | > 100 µM | 3.8 µM | > 100 µM | > 32 µM | ≥ 100 µM | > 100 µM | 32 µM |  | > 100 µM |  | 32 µM | > 100 µM | > 100 µM |
| CC(=O)c1ccc2c(c1)nc(-c1ccoc1)n2C1CCCCC1 |  | > 80 µM | > 100 µM | 80 µM | > 77 µM | 63 µM | > 80 µM | 77 µM | > 80 µM |  | > 80 µM | > 100 µM | > 63 µM |  |
| COc1ccc(-c2nc3cc(/C(C)=N/NC(N)=O)ccc3n2C2CCCCC2)c(OC)c1 |  | > 20 µM | 22 µM | 20 µM | > 19 µM | 23 µM | > 20 µM | 19 µM | > 20 µM |  | > 20 µM | 36 µM | > 23 µM |  |
| C/C(=N\NC(N)=S)c1ccc2c(c1)nc(-c1ccoc1)n2C1CCCCC1 |  | > 25 µM | > 100 µM | 25 µM | > 100 µM | 21 µM | > 25 µM | > 100 µM | > 25 µM |  | > 25 µM | > 100 µM | > 21 µM | > 25 µM |
| COc1ccc(-c2nc3cc(C(C)=O)ccc3[nH]2)c(OC)c1 |  | > 100 µM | 21 µM | > 100 µM | > 50 µM | 50 µM | > 100 µM | 50 µM |  |  | > 100 µM | 73 µM | > 50 µM |  |
| C/C(=N\NC(N)=S)c1ccc2[nH]c(-c3ccc(Cl)cc3)nc2c1 | > 100 µM | > 100 µM | 0.85 µM | > 100 µM | > 100 µM | 2 µM | > 100 µM | > 100 µM |  |  | > 100 µM | > 100 µM | > 2 µM | > 100 µM |
| CC(=O)c1ccc2c(c1)nc(-c1ccccn1)n2C1CCCCC1 |  | > 90 µM | > 100 µM | > 90 µM | > 100 µM | 70 µM | > 90 µM | ≥ 100 µM | > 90 µM |  | > 90 µM | > 100 µM | > 70 µM | > 90 µM |
| CC(=O)c1ccc2[nH]c(-c3ccoc3)nc2c1 |  | > 100 µM | 22 µM | > 100 µM | > 98 µM | > 100 µM | > 100 µM | 98 µM | > 100 µM |  | > 100 µM | ≥ 100 µM | > 100 µM | > 100 µM |
| COc1ccc(-c2nc3cc(/C(C)=N/O)ccc3[nH]2)c(OC)c1OC | > 100 µM | > 100 µM | > 100 µM | > 100 µM | > 100 µM | 51 µM | > 100 µM | > 100 µM | > 100 µM |  | > 100 µM | > 100 µM | > 51 µM |  |
| COc1ccc(-c2nc3cc(/C(C)=N/NC(N)=O)ccc3[nH]2)c(OC)c1 | > 100 µM | > 80 µM | 2.55 µM | 80 µM | > 100 µM | 21 µM | > 80 µM | ≥ 100 µM |  |  | 80 µM | > 100 µM | ≥ 21 µM | > 80 µM |
| COc1ccc(-c2nc3cc(/C(C)=N/NC(N)=S)ccc3n2C2CCCCC2)cc1 |  | > 40 µM | 7 µM | 40 µM |  | 39 µM | > 40 µM |  | > 40 µM | > 40 µM | > 40 µM | 32 µM | > 39 µM | > 40 µM |
| COc1ccc(-c2nc3cc(C(C)=O)ccc3[nH]2)cc1 |  | > 100 µM | > 58 µM | > 100 µM | > 40 µM | 24 µM | > 100 µM | 40 µM |  |  | > 100 µM | 58 µM | > 24 µM |  |
| C/C(=N\NC(N)=S)c1ccc2c(c1)nc(-c1ccccn1)n2C1CCCCC1 |  | > 20 µM | 26 µM | 20 µM | > 24 µM | 23 µM | > 20 µM | 24 µM | > 20 µM |  | > 20 µM | 41 µM | > 23 µM | > 20 µM |
| COc1ccc(-c2nc3cc(C(C)O)ccc3[nH]2)c(OC)c1OC (stereo unspecified) | > 100 µM | > 100 µM | > 60 µM | ≥ 100 µM | > 60 µM | 79 µM | > 100 µM | 60 µM | > 100 µM | > 100 µM | > 100 µM | 60 µM | > 79 µM |  |
| COc1ccc(-c2nc3cc(/C(C)=N/NC(N)=S)ccc3[nH]2)cc1 | > 13 µM | > 100 µM | 1.85 µM | > 100 µM | > 13 µM | 5 µM | > 100 µM | 13 µM |  |  | > 100 µM | 13 µM | > 5 µM | > 100 µM |
| C/C(=N\NC(N)=S)c1ccc2[nH]c(C3CCCCC3)nc2c1 |  | > 100 µM | 16 µM | > 100 µM | > 24 µM | 48 µM | > 100 µM | 24 µM |  | > 100 µM | > 100 µM | > 100 µM | > 48 µM | > 100 µM |
| C/C(=N\NC(N)=S)c1ccc2[nH]c(-c3ccc(C(F)(F)F)cc3)nc2c1 |  | > 22 µM | > 1.8 µM | 22 µM | > 5 µM | 2 µM | > 22 µM | 5 µM |  |  |  | 5 µM | > 2 µM |  |
